Laboratory results taken from the M2OR odorant receptor database.

Target: T1, OR2G2 (Homo sapiens) (UniProt Q8NGZ5)
T1 sequence (whole entry): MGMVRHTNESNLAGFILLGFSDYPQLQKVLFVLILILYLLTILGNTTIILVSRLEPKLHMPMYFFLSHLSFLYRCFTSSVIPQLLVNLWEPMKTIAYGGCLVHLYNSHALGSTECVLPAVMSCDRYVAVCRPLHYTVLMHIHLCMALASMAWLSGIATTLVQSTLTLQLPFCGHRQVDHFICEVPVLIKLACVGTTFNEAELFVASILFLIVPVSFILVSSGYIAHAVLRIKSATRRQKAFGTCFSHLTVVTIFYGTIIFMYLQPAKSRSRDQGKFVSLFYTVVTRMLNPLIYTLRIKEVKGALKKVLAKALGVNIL
Conditions: stereoisomer not certain
Summary of the method: (§1)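 Each entry records the cell line, G-protein, co-transfected protein and tags used. Methods varied with the source, often transient luciferase assays in mammalian cell lines. A receptor–molecule pair is called responsive (active) if the original authors judged its signal statistically different from baseline and non-responsive (inactive) otherwise.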

Odorant receptor agonist call, inactive:
Cc1ccc(C(C)C)cc1O
CC(=O)OCc1ccccc1
CC1=CCC2CC1C2(C)C (stereo unspecified)
CC(=O)C=CC1=C(C)CCCC1(C)C
CC(C)=CCCC(C)=CCO
C=CCOC(=O)COCCC(C)C
CCCCCC1C(=O)CCC1CC(=O)OC (stereo unspecified)
COc1ccc(C)cc1
CC(C)=CCCC(C)CC=O (stereo unspecified)
CCCCC1CCC(=O)O1 (stereo unspecified)
CCCCCC1COCCC1OC(C)=O (stereo unspecified)
C=CC(C)(CCC=C(C)C)OC(C)=O (stereo unspecified)
CCOC(=O)CC1(C)OCCO1

Target: T2, OR2H2 (Homo sapiens) (UniProt O95918)
T2 sequence (whole entry): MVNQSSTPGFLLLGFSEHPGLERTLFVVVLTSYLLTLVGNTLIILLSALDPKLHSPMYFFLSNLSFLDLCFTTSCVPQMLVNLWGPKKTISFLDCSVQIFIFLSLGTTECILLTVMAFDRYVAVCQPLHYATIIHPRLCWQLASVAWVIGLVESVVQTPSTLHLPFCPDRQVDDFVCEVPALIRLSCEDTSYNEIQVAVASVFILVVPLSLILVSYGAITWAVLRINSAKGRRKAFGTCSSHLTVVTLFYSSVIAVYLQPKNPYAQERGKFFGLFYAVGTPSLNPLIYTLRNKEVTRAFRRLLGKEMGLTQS
Conditions: stereoisomer not certain
Summary of the method: as §1

Odorant receptor agonist call, inactive:
CCCCCCCCCCCC=O
CCCCCCCC(=O)[O-].[H+]
CC(C=O)=CCC(C)CC(C)C (stereo unspecified)
CCCCCCCCO
CCCCCC=O

Odorant receptor agonist call, active:
CCCCCC=CC=O
CC(C)=CCCC(C)CC=O (stereo unspecified)
CCCC=CC=CC=O
